Key:
human plasma HDL = experiment: Human plasma remodeling, Western blot for human apoA-I; type: biochemical; details: Western blot, 0.4, 0.2, 0.1 mg/mL
Summary of the method: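 Lipid-poor pre-beta HDL was then detected by Western blotting for human apoA-I. The positive control was a control peptide at 0.1 mg/mL, and the negative control was 10% sucrose.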

[1] = system: mouse macrophage J774 cells; type: cell-based; details: 0.3 mg/mL peptide in human plasma, 2% apoB-depleted plasma, 4 h
Summary of the method: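 Mouse macrophage J774 cells were incubated 4 h with 2% apoB-depleted plasma samples. The plasma was human plasma pre-treated with peptide at 0.3 mg/mL (~270 μM cyclic peptide), with a concentration range for one peptide. Efflux was expressed relative to vehicle-treated plasma, set as 0% efflux. Samples were run in quadruplicate and reported as mean ± SD. Peptide alone as acceptor was also tested against vehicle.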

human plasma HDLs = experiment: Pre-beta HDL ELISA after incubating human plasma with peptide; type: biochemical; details: ELISA screen
Summary of the method: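 Peptides were incubated with human plasma in vitro for 1 h. Pre-beta HDL was then quantified by ELISA and reported as the concentration of pre-beta HDL generated, as mean ± SD.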

Row | Substance | plasma HDL remodeling, in words (human plasma HDL) | cholesterol efflux, in words [1] | HDL remodeling activity (pre-beta HDL formation), in words (human plasma HDLs)
1 | Ac-wLwSeQsO-NH2 [compound 82] | failed to remodel plasma HDL | failed to remodel plasma HDL or promote cholesterol efflux | –
2 | WlWrEqEr [compound 22] | – | – | nearly identical
3 | wLwErQrE [compound 30] | – | dramatically reduced compared to that of 21 | dramatically reduced compared to 21
4 | wWwReQeR [compound 25] | – | – | less active than peptide 21
5 | wMeLwReMeQeR [peptide 27] | – | – | greatly diminished compared to 21
6 | wNAwReQeR [compound 26] | – | – | less active than peptide 21
7 | c[wL^MewSeQ^MesO] [compound 83] | greatly diminished | greatly diminished | –
8 | wLwReQeO [compound 18] | – | – | essentially inactive
9 | wAOwReQeR [compound 24] | – | – | less active than peptide 21
10 | wHLwReQeR [compound 23] | – | – | less active than peptide 21
11 | wLWReQeR [compound 28] | – | – | reduced
12 | wLwREQeR [compound 29] | – | – | reduced
13 | pyLwKsKsK [compound 37] | – | – | promoted HDL remodeling
